Measured values reported in ChEMBL document CHEMBL1130044, “Design, synthesis, and evaluation of tetrahydropyrimidinones as an example of a general approach to nonpeptide HIV protease inhibitors” (J Med Chem, 1997).

What was measured:
MT2 = assay: Concentration required to reduce HIV viral RNA concentration by 90% in MT-2 cells infected with HIV-1RF was determined; conditions: Homo sapiens
[1] = target: Human immunodeficiency virus type 1 protease (Human immunodeficiency virus 1, UniProt Q72874); assay: Binding affinity against HIV protease
Outline: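 HIV protease inhibition measured as cleavage of a fluorescent substrate, with the cleavage products quantified by HPLC. Ki values were derived from this assay.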

[2] = tested on: Human immunodeficiency virus type 1 (RF/HAT ISOLATE); assay: Reduction in HIV viral RNA concentration by 90% in MT-2 cells infected with HIV-1RF.; format: functional; conditions: Human immunodeficiency virus 1, RF, MT2
Outline: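 MT-2 cells infected with HIV-1RF; viral RNA transcript accumulation measured 3 days post-infection; value is the compound concentration lowering viral RNA by 90% from the reference level.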

SMILES	IC90 (MT2) [nM]	Ki [1] [nM]	IC90 [2] [nM]
O=C1N(Cc2ccccc2)[C@@H](Cc2ccccc2)C(O)[C@H](Cc2ccccc2)N1Cc1ccccc1	80000		
NC(=O)c1cccc(CN2C(=O)N(Cc3cccc(C(N)=O)c3)[C@@H](Cc3ccccc3)[C@@H](O)[C@@H]2CCc2ccccc2)c1		4800	> 5000
O=C1N[C@H](CCc2ccccc2)[C@@H](O)[C@@H](Cc2ccccc2)N1			> 5000
Nc1ccc(CN2C(=O)N(Cc3ccc(N)c(F)c3)[C@H](Cc3ccccc3)[C@H](O)[C@H]2CCc2ccccc2)cc1F		8	540
O=C1N(Cc2ccc(CO)cc2)[C@H](CCc2ccccc2)[C@@H](O)[C@@H](Cc2ccccc2)N1Cc1ccc(CO)cc1		2.5	3600
COC(=O)c1cccc(CN2C(=O)C(=O)N(Cc3cccc(C(=O)OC)c3)[C@H](Cc3ccccc3)[C@H](O)[C@H]2CCc2ccccc2)c1		40	
O=C1N(Cc2ccccc2)[C@H](CCc2ccccc2)[C@@H](O)[C@@H](Cc2ccccc2)N1Cc1ccccc1		15	2800
CNc1cccc(CN2C(=O)N(Cc3cccc(NC)c3)[C@H](Cc3ccccc3)[C@H](O)[C@H]2CCc2ccccc2)c1		4.9	328
NC(=O)c1cc(CN2C(=O)N(Cc3ccc(F)c(C(N)=O)c3)[C@H](Cc3ccccc3)[C@H](O)[C@H]2CCc2ccccc2)ccc1F		1.4	490
O=C1N(Cc2cccc(O)c2)[C@H](CCc2ccccc2)[C@@H](O)[C@@H](Cc2ccccc2)N1Cc1cccc(O)c1		0.3	115
N#Cc1cccc(CN2C(=O)N(Cc3cccc(C#N)c3)[C@H](Cc3ccccc3)[C@H](O)[C@H]2CCc2ccccc2)c1		11	1600
COC(=O)c1cccc(CN2C(=O)N(Cc3cccc(C(=O)OC)c3)[C@@H](Cc3ccccc3)[C@@H](O)[C@@H]2CCc2ccccc2)c1			> 5000
O=C1N(Cc2cccc(CO)c2)[C@@H](CCc2ccccc2)[C@H](O)[C@H](Cc2ccccc2)N1Cc1cccc(CO)c1		550	> 5000
O=C1N(Cc2ccc3ccccc3c2)C(Cc2ccccc2)P(=O)(O)C(Cc2ccccc2)N1Cc1ccc2ccccc2c1 (stereo unspecified)	260		
NC(=O)c1cccc(CN2C(=O)N(Cc3cccc(C(N)=O)c3)[C@H](Cc3ccccc3)[C@H](O)[C@H]2CCc2ccccc2)c1		0.088	35
N#Cc1cccc(CN2C(=O)N(Cc3cccc(C#N)c3)[C@@H](Cc3ccccc3)[C@@H](O)[C@@H]2CCc2ccccc2)c1		8000	> 5000
O=C1N(Cc2cccc(O)c2)[C@H](Cc2ccccc2)C(O)[C@@H](Cc2ccccc2)N1Cc1cccc(O)c1		33	
N=C(NO)c1cccc(CN2C(=O)N(Cc3cccc(/C(N)=N\O)c3)[C@@H](CCc3ccccc3)[C@H](O)[C@@H]2Cc2ccccc2)c1			> 5000
O=C1N(CC2CC2)[C@H](CCc2ccccc2)[C@@H](O)[C@@H](Cc2ccccc2)N1CC1CC1		3.8	5200
Nc1cccc(CN2C(=O)N(Cc3cccc(N)c3)[C@H](Cc3ccccc3)[C@H](O)[C@H]2CCc2ccccc2)c1		1.7	365
Nc1cc(CN2C(=O)N(Cc3ccc(F)c(N)c3)[C@H](Cc3ccccc3)[C@H](O)[C@H]2CCc2ccccc2)ccc1F		0.25	36
N=C(NO)c1cccc(CN2C(=O)N(Cc3cccc(/C(N)=N/O)c3)[C@H](CCc3ccccc3)[C@@H](O)[C@H]2Cc2ccccc2)c1			49
COC(=O)c1cccc(CN2C(=O)N(Cc3cccc(C(=O)OC)c3)[C@H](Cc3ccccc3)[C@H](O)[C@H]2CCc2ccccc2)c1			> 5000
COC(=O)c1ccc(CN2C(=O)N(Cc3ccc(C(=O)OC)cc3)[C@H](Cc3ccccc3)[C@H](O)[C@H]2CCc2ccccc2)cc1		1970	> 5000
O=C1N(Cc2cccc(CO)c2)[C@H](CCc2ccccc2)[C@@H](O)[C@@H](Cc2ccccc2)N1Cc1cccc(CO)c1		0.49	109
